Assay results taken from ChEMBL document CHEMBL1144663, “1-Aryl-tetrahydroisoquinoline analogs as active anti-HIV agents in vitro” (Bioorg Med Chem Lett, 2008).
In brackets after ≈: the same amount, converted by molar mass.

How the values were obtained:
[1] = test system: Human immunodeficiency virus 1; test: Antiviral activity against HIV1 3B in C8166 cells by syncytium reduction assay; type: functional, organism-based; settings: Human immunodeficiency virus 1, 3B
How it was run: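 C8166 cells (4 × 10⁵/mL) exposed to serial compound concentrations and infected with HIV-1 IIIB at MOI 0.06; zidovudine positive control. After 3 days of culture, syncytia counted per well by inverted microscopy; percent inhibition versus infected untreated control; EC50 is concentration protecting cells from viral cytopathogenicity by 50%.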

[2] = Cytotoxicity against human C8166 cells after 72 hrs by MTT method; type: cell-based
How it was run: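 Supernatant discarded, MTT (5 mg/mL in PBS) added for 4 h, formazan dissolved in 50% DMF–20% SDS, absorbance 595/630 nm. CC50 (50% reduction of viable cells) taken from dose–response curve.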

[3] = Selectivity index, ratio of CC50 for C8166 cells to EC50 for HIV1 3B; type: functional
How it was run: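 Ratio of CC50 (MTT, uninfected C8166, 72 h) to EC50 (syncytium reduction, HIV-1 IIIB-infected C8166, MOI 0.06, 3 days), both determined in this work.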

[4] = biological target: Human immunodeficiency virus type 1 reverse transcriptase (Human immunodeficiency virus 1) (UniProt Q72547); test: Inhibition of HIV1 recombinant reverse transcriptase at 210 ug/ml
[5] = biological target: Human immunodeficiency virus type 1 reverse transcriptase (Human immunodeficiency virus 1) (UniProt Q72547); test: Inhibition of HIV1 recombinant reverse transcriptase at 200 ug/ml
[6] = test system: Human immunodeficiency virus; test: Inhibition of HIV replication in H9 cells; type: functional, organism-based; settings: Human immunodeficiency virus 1, H9

Row | SMILES | EC50 [1] [µM] | CC50 at 72 h [2] [µM] | Ratio CC50/EC50 [3] | Inhibition [4] [%] | Inhibition [5] [%] | EC50 [6] [µg/mL]
1 | Oc1cc2c(cc1O)C(c1ccccc1F)NCC2 (centres undefined) | 58.4 | > 772 | >13 | – | – | –
2 | N#Cc1ccc(C2NCCc3cc(O)c(O)cc32)cc1 (centres undefined) | 53.7 | > 752 | >14 | – | – | –
3 | Oc1cc2c(cc1O)C(c1ccc(C(F)(F)F)cc1)NCC2 (centres undefined) | 27.6 | 42.3 | 1.5 | – | – | –
4 | COc1cc2c(cc1OC)C(c1ccccc1OC)NCC2 (centres undefined) | 45.9 | 555 | 12 | – | – | –
5 | COc1cc2c(cc1OC)C(c1cccc(Cl)c1)NCC2 (centres undefined) | 31.8 | 184 | 5.9 | – | – | –
6 | CC1NCCc2ccc(O)c(O)c21 (centres undefined) | – | – | – | 48 | – | –
7 | COc1ccccc1C1NCCc2cc(O)c(O)cc21 (centres undefined) | 42.2 | > 738 | >18 | – | – | –
8 | Oc1cc2c(cc1O)C(c1ccco1)NCC2 (centres undefined) | 61.7 | > 866 | >14 | – | – | –
9 | Oc1cc2c(cc1O)C(c1ccc(Br)cc1)NCC2 (centres undefined) | 36.2 | > 625 | >18 | – | – | –
10 | COc1cc2c(cc1OC)C(c1ccccc1C)NCC2 (centres undefined) | 42.5 | 197 | 4.6 | – | – | –
11 | Oc1cc2c(cc1O)C(c1cccc(Cl)c1)NCC2 (centres undefined) | 4.6 | > 727 | >159 | – | 20 | –
12 | COc1cc2c(cc1OC)C(c1cccc(Br)c1)NCC2 (centres undefined) | 43.5 | 107 | 2.4 | – | – | –
13 | COc1cc2c(cc1OC)C(c1ccc(C(F)(F)F)cc1)NCC2 (centres undefined) | 27.8 | 30.9 | <1 | – | – | –
14 | COc1cc2c(cc1OC)C(c1ccccc1Br)NCC2 (centres undefined) | 31.3 | 89 | 2.8 | – | – | –
15 | COc1cc2c(cc1OC)C(c1ccccc1Cl)NCC2 (centres undefined) | 58.4 | 249 | 4.3 | – | – | –
16 | Cc1ccc(C2NCCc3cc(O)c(O)cc32)cc1 (centres undefined) | 8.2 | > 784 | >95 | – | 28 | –
17 | COc1cc2c(cc1OC)C(c1ccccn1)NCC2 (centres undefined) | 171 | 444 | 2.8 | – | – | –
18 | COc1ccc(C2NCCc3cc(O)c(O)cc32)c(OC)c1 (centres undefined) | 46.5 | > 664 | >14 | – | – | –
19 | COc1cc2c(cc1OC)C(c1ccc(Br)cc1)NCC2 (centres undefined) | 16.9 | 37.9 | 2.2 | – | – | –
20 | Cc1ccccc1C1NCCc2cc(O)c(O)cc21 (centres undefined) | 61.9 | > 784 | >13 | – | – | –

Row | SMILES | EC50 [1] [µM] | CC50 at 72 h [2] [µM] | Ratio CC50/EC50 [3] | Inhibition [4] [%] | Inhibition [5] [%] | EC50 [6] [µg/mL]
21 | COc1ccc(C2NCCc3cc(OC)c(OC)cc32)c(OC)c1 (centres undefined) | 43.8 | 227 | 5.2 | – | – | –
22 | COc1cc2c(cc1OC)C(c1ccc(C)cc1)NCC2 (centres undefined) | 67.3 | 281 | 4.2 | – | – | –
23 | COc1ccc(C2NCCc3cc(O)c(O)cc32)cc1 (centres undefined) | 34.1 | > 738 | >22 | – | – | –
24 | COc1cc2c(cc1OC)C(c1ccccc1)NCC2 (centres undefined) | 120 | 294 | 2.4 | – | – | –
25 | Oc1cc2c(cc1O)C(c1ccccc1Br)NCC2 (centres undefined) | 23.7 | > 625 | >26 | – | – | –
26 | COc1cc2c(cc1OC)C(c1ccccc1F)NCC2 (centres undefined) | 69 | 175 | 2.8 | – | – | –
27 | COc1cc2c(cc1O)[C@@H](Cc1ccc(O)cc1)NCC2 | – | – | – | – | – | 0.8 (≈ 2.8 µM)
28 | COc1ccc(C2NCCc3cc(OC)c(OC)cc32)cc1 (centres undefined) | 127 | 312 | 2.5 | – | – | –
29 | CC1NCCc2cc(O)c(O)cc21 (centres undefined) | – | – | – | – | – | 0.117 (≈ 0.653 µM)
30 | Oc1cc2c(cc1O)C(c1ccccc1Cl)NCC2 (centres undefined) | 51.8 | > 727 | >14 | – | – | –
31 | Oc1cc2c(cc1O)C(c1cccc(Br)c1)NCC2 (centres undefined) | 53.5 | > 625 | >12 | – | – | –
32 | Oc1cc2c(cc1O)C(c1cccc3ccccc13)NCC2 (centres undefined) | 33.2 | 47.4 | 1.9 | – | – | –
33 | Cc1cn([C@H]2C[C@H](N=[N+]=[N-])[C@@H](CO)O2)c(=O)[nH]c1=O [ZIDOVUDINE] | 0.011 | > 749 | >68091 | – | – | –
34 | Oc1cc2c(cc1O)C(c1ccccc1)NCC2 (centres undefined) | 67.3 | > 830 | >12 | – | – | –
35 | COc1cc2c(cc1OC)C(c1ccco1)NCC2 (centres undefined) | 152 | 572 | 3.8 | – | – | –
36 | COc1cc2c(cc1OC)C(c1cccc3ccccc13)NCC2 (centres undefined) | 22.6 | 64.8 | 2.9 | – | – | –
37 | Oc1cc2c(cc1O)C(c1ccccn1)NCC2 (centres undefined) | 48.4 | > 826 | >11 | – | – | –
38 | COc1cc2c(cc1OC)C(c1ccc3ccccc3c1)NCC2 (centres undefined) | 6.9 | 54.6 | 7.9 | – | – | –
39 | Oc1cc2c(cc1O)C(c1ccc3ccccc3c1)NCC2 (centres undefined) | 5.3 | > 687 | >130 | – | 30 | –
